Source: PubChem (several laboratories)
LEDGF integ inh: blocks HIV-1 LEDGF/p75-dependent DNA integration | TR-FRET IN-LEDGF/p75 DNA integration, Eu/Cy5 | inhibition, % at 3.7 µM | hit rate 0.64% among 370,000;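 active = inhibition above the screen-wide mean plus 3 SD, cut at about 13% in these data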;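 note: signal is the Cy5 over europium emission ratio at 671 and 618 nm; 0% = plate median of compound wells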
Casp6 inh: inhibitors of human caspase-6; purified caspase-6, Z-VEID-R110 cleavage fluorescence; inhibition, % at 12.5 µM; hit rate 0.53% among 350,000;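 active = mean inhibition across replicates at least about 35%, with every replicate also reaching that limit, limit read from the data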;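 note: 0% = median of neutral control wells and 100% = no fluorescence left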
TDP2 absorb: TDP2 (human) inhibition, absorbance primary screen; O95551; recombinant TDP2, T5PNP hydrolysis, p-nitrophenol absorbance 415 nm; inhibition, % at 12.8 µM; hit rate 0.34% among 370,000; AID 720702;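 active = inhibition above the mean of all tested compounds plus 3 SD, set per campaign, cut at about 25% in these data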;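 note: 0% = DMSO with enzyme and 100% = buffer with substrate but no TDP2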
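Test system: human TDP2 enzyme; Input: 120 nM TDP2 per well; Buffer or medium: Mg2+-containing Tris-HCl buffer, pH 7.5; Reagent: 5 mM T5PNP; Dosing: 12.8 µM single point, 1% DMSO; Incubation: reaction 2 h, 37 °C; Detection: p-Nitrophenol epi absorbance; Read-out: % inhibition relative to enzyme-containing and enzyme-free wells; Replicates: single well per compound.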
NSD2 HMT inh: blocks human histone methyltransferase NSD2. hit rate 0.54% among 310,000. NSD2 peptide methylation, AlphaScreen, 120 min. AID 743445. O96028. inhibition, % at 12.5 µM; in the data active = inhibition above about 50%
MBD2 inh: inhibitors of human MBD2 binding to methylated oligonucleotide | Q9UBB5 | TR-FRET | inhibition, % at 4.4 µM | hit rate 0.31% among 370,000; in the data active = inhibition above about 13%
Target sequence (Q9UBB5 whole entry, looked up): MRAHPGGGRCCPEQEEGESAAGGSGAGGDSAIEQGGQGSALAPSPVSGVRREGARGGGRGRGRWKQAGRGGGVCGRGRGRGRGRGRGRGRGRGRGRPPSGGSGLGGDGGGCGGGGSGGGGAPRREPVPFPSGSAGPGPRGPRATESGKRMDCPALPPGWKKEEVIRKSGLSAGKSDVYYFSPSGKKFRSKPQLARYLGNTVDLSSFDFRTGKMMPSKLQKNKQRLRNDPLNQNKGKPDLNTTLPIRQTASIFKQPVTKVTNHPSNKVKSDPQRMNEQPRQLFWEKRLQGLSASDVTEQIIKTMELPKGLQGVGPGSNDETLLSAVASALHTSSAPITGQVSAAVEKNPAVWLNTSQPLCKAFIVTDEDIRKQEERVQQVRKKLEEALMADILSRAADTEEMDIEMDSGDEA
UHRF1 MBD2 ctr: blocks human UHRF1 binding to methylated DNA. Q96T88. UHRF1 binding to methylated oligo, TR-FRET. inhibition, % at 4.4 µM. hit rate 0.75% among 370,000; in the data active = inhibition above about 21%;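 note: UHRF1 SRA domain binding a hemimethylated CpG hairpin DNA probe; 0% = median of test compound wells and 100% = reference inhibitor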
TDP2 confirm: human TDP2 inhibition, confirmation; hit rate 22% among 1,100; recombinant human TDP2, absorbance read-out; shares compounds with TDP2 absorb; inhibition, % at 12.8 µM; in the data active = inhibition above about 25%;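 note: 0% = vehicle with enzyme and 100% = no enzyme buffer only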
Starred values were filed as active, the others as inactive; . = no result shown. Compounds with a hit are over-represented: about 1.8% of the library has one in this group of screens.

SMILES	LEDGF integ inh	Casp6 inh	TDP2 absorb	NSD2 HMT inh	MBD2 inh	UHRF1 MBD2 ctr	TDP2 confirm
Cc1ccc(-n2c(C)cc(-c3csc(N)n3)c2C)cc1	8	.	1	-2	1	0	.
COc1ccc(CCn2c(N)c(C(=O)NCc3ccco3)c3nc4ccccc4nc32)cc1OC	-3	.	25*	.	-7	-10	26*
Brc1cc2c(cc1CN1CCc3ccccc3C1)OCO2	0	1	26*	-6	5	1	4
CO[C@H]1CN(C)C(=O)c2cc(NC(C)=O)ccc2OC[C@H](C)N(Cc2nccs2)C[C@H]1C	.	-3	.	.	.	.	.
COc1cnc(-c2ccccn2)nc1Oc1ccccc1	2	8	0	1	12	6	.
COC(=O)CCC(=O)OC1(C)C(=O)C=C2C=C(C3CC3)N(Cc3ccccc3)C=C2C1=O (stereo not drawn)	2	.	26*	.	-6	-2	7
COc1cc(CNc2ccc(O)cc2)cc(Br)c1OCc1ccccc1	10	13	36*	8	-8	5	-5
CCCC1=[N+](CC(=O)c2ccc(Br)cc2)CCn2cccc21	1	1	30*	3	-5	-2	5
C[C@H]1CN([C@@H](C)CO)C(=O)c2cc(-c3ccc(C(=O)N(C)C)cc3)cnc2O[C@H]1CN(C)C(=O)c1ccncc1	.	3	.	.	.	.	.
N#Cc1cccc(-c2ccc([C@@H]3[C@H](CO)N4CCCCN(C(=O)Nc5ccccc5)C[C@@H]34)cc2)c1	.	2	.	.	.	.	.
O=C(O)CN1C(=O)CSC1=S	-2	8	27*	0	3	0	5
CC(C)NC(=O)N1[C@@H](C#N)[C@H](c2ccc(C#CC3CCCCC3)cc2)[C@@H]1CO	.	-1	.	.	.	.	.
CC(C)NC(=O)N(C)C[C@@H]1OCCCC[C@@H](C)Oc2ccc(NS(=O)(=O)c3ccccc3)cc2C(=O)N([C@H](C)CO)C[C@@H]1C	.	-1	.	.	.	.	.
COc1ccc(NC(=O)C2CCN(C(=O)[C@@H]3Cc4ccccc4CN3)CC2)cc1	-1	1	28*	-6	-5	1	2
Cc1cccc(C)c1-n1nnnc1C1(C)CCC(=O)N1CCCn1ccnc1 (stereo not drawn)	4	2	16	.	0	-2	.
COc1cccc(OC)c1C(=O)Oc1ccc2c(C)cc(=O)oc2c1	.	.	.	4	.	.	.
Nc1ccc2nn(-c3cccc4ccccc34)nc2c1	2	.	36*	.	-3	-7	36*
Cc1ccc(S(=O)(=O)N(C)C[C@@H]2Oc3ccc(NC(=O)Cc4ccccc4)cc3C(=O)N([C@H](C)CO)C[C@@H]2C)cc1	.	3	.	.	.	.	.
CC1(C)CNc2cc(N)ccc2S1	13	4	38*	.	-10	-2	0
CCOc1ccc(S(=O)(=O)N2CCCCC2)cc1NC(=O)c1c(CC)noc1C	-1	1	25*	-2	-3	-4	-8
COc1cccc(NC(=O)c2cccc(C(=O)Nc3cccc(OC)c3)n2)c1	1	-1	25*	-2	2	-2	-6
Cc1nc2ccc(C(=O)OCc3nnc(-c4ccccc4)o3)cc2nc1C	0	2	25*	-5	-6	-2	9
Cc1noc(C)c1NC(=O)Nc1ccc2c(c1)CC(=O)N([C@@H](C)CO)C[C@H](C)[C@@H](CN(C)Cc1ccc(C(=O)Nc3ccccc3N)cc1)O2	.	1	.	.	.	.	.
COc1cc2c(C#N)c(N3CCN(C)CC3)nc(N)c2c(N)n1	1	.	12	24	2	-3	.
CCC(=O)N[C@H]1C[C@@H]2O[C@H](CO)CC[C@@H]2O[C@@H]1CCc1ccc(-c2cccc(OC)c2)cc1	.	0	.	.	.	.	.
Nc1ccc2nn(-c3ccccc3)nc2c1	10	2	27*	-4	3	-1	13
CC(=O)c1c(C)oc2c1cc(NS(=O)(=O)c1ccc(C(=O)O)cc1)c1ccccc12	-2	15	29*	6	-2	-2	3
COc1cccc(N2CC(C(=O)Nc3nnc(SCCC4OCCO4)s3)CC2=O)c1 (stereo not drawn)	-3	0	29*	.	-8	-5	2
